≈ marks a conversion by molar mass, not a printed value.
Key:
Staphylococcus aureus [1] = assay: Antibacterial activity against Staphylococcus aureus ATCC 6538 after 24 hrs by microdilution method; type: functional; details: ATCC 6538, 24 h
How it was run: (§1)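 Broth microdilution in 96-well plates. Bacterial suspensions were adjusted in sterile saline to 1.0 × 10⁵ CFU/ml, prepared daily and kept at 4 °C. Compound was added to LB broth with 1.0 × 10⁴ CFU per well and shaken at 160 rpm for 24 h at […] (so in the source). MIC is the lowest concentration with no visible growth under a binocular microscope. OD655 was also read. Duplicate, repeated three times.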

Bacillus cereus [2] = assay: Antibacterial activity against clinical isolate of Bacillus cereus after 24 hrs by microdilution method; type: functional; how it was run: as §1
Micrococcus flavus [3] = assay: Antibacterial activity against Micrococcus flavus ATCC 10240 after 24 hrs by microdilution method; type: functional; details: ATCC 10240, 24 h; how it was run: as §1
Listeria monocytogenes [4] = assay: Antibacterial activity against Listeria monocytogenes NCTC 7973 after 24 hrs by microdilution method; type: functional; details: NCTC 7973, 24 h; how it was run: as §1
Pseudomonas aeruginosa [5] = assay: Antibacterial activity against Pseudomonas aeruginosa ATCC 27853 after 24 hrs by microdilution method; type: functional; details: ATCC 27853, 24 h; how it was run: as §1
Salmonella typhimurium [6] = assay: Antibacterial activity against Salmonella Typhimurium ATCC 13311 after 24 hrs by microdilution method; type: functional, Salmonella enterica subsp. enterica serovar Typhimurium; details: Salmonella enterica, ATCC 13311, 24 h; how it was run: as §1
Escherichia coli [7] = assay: Antibacterial activity against Escherichia coli ATCC 35210 after 24 hrs by microdilution method; type: functional; details: ATCC 35210, 24 h; how it was run: as §1
Enterococcus faecalis [8] = assay: Antibacterial activity against Enterococcus faecalis isolated from human after 24 hrs by microdilution method; type: functional; how it was run: as §1
Staphylococcus aureus [9] = assay: Antibacterial activity against Staphylococcus aureus ATCC 6538 incubated for 24 hrs followed by serial sub-cultivation for 24 hrs by microdilution method; type: functional; details: ATCC 6538, 24 h
How it was run: (§2)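 MBC: after the 24 h LB broth microdilution (1.0 × 10⁴ CFU per well, 160 rpm), wells were serially sub-cultured into fresh broth plates and incubated a further 24 h. MBC is the lowest concentration with no visible growth, taken as 99.5% killing of the original inoculum. Duplicate, repeated three times.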

Bacillus cereus [10] = assay: Antibacterial activity against clinical isolate of Bacillus cereus incubated for 24 hrs followed by serial sub-cultivation for 24 hrs by microdilution; type: functional; how it was run: as §2
Micrococcus flavus [11] = assay: Antibacterial activity against Micrococcus flavus ATCC 10240 incubated for 24 hrs followed by serial sub-cultivation for 24 hrs by microdilution; type: functional; details: ATCC 10240, 24 h; how it was run: as §2
Listeria monocytogenes [12] = assay: Antibacterial activity against Listeria monocytogenes NCTC 7973 incubated for 24 hrs followed by serial sub-cultivation for 24 hrs by microdilution; type: functional; details: NCTC 7973, 24 h; how it was run: as §2
Pseudomonas aeruginosa [13] = assay: Antibacterial activity against Pseudomonas aeruginosa ATCC 27853 incubated for 24 hrs followed by serial sub-cultivation for 24 hrs by microdilution; type: functional; details: ATCC 27853, 24 h; how it was run: as §2
Salmonella typhimurium [14] = assay: Antibacterial activity against Salmonella Typhimurium ATCC 13311 incubated for 24 hrs followed by serial sub-cultivation for 24 hrs by microdilution; type: functional, Salmonella enterica subsp. enterica serovar Typhimurium; details: Salmonella enterica, ATCC 13311, 24 h; how it was run: as §2
Escherichia coli [15] = assay: Antibacterial activity against Escherichia coli ATCC 35210 incubated for 24 hrs followed by serial sub-cultivation for 24 hrs by microdilution; type: functional; details: ATCC 35210, 24 h; how it was run: as §2
Enterococcus faecalis [16] = assay: Antibacterial activity against Enterococcus faecalis isolated from human incubated for 24 hrs followed by serial sub-cultivation for 24 hrs by microdilution; type: functional; how it was run: as §2
Aspergillus ochraceus [17] = assay: Antifungal activity against Aspergillus ochraceus ATCC 12066 after 72 hrs by serial dilution technique; type: functional; details: ATCC 12066, 72 h
How it was run: (§3)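 Modified microdilution in 96-well plates. Fungi were kept on malt agar at 4 °C. Spores were washed off in sterile 0.85% saline with 0.1% Tween 80. Compounds were dissolved at 1 mg/ml in 5% DMSO with 0.1% Tween 80 and added to malt broth with inoculum. Plates were shaken at 160 rpm for 72 h at 28 °C. Duplicate, repeated three times.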

Aspergillus niger [18] = assay: Antifungal activity against Aspergillus niger ATCC 6275 after 72 hrs by serial dilution technique; type: functional; details: ATCC 6275, 72 h; how it was run: as §3
Aspergillus flavus [19] = assay: Antifungal activity against Aspergillus flavus ATCC 9643 after 72 hrs by serial dilution technique; type: functional; details: ATCC 9643, 72 h; how it was run: as §3
Talaromyces funiculosus [20] = assay: Antifungal activity against Penicillium funiculosum ATCC 36839 after 72 hrs by serial dilution technique; type: functional; details: ATCC 36839, 72 h; how it was run: as §3
Penicillium ochrochloron [21] = assay: Antifungal activity against Penicillium ochrochloron ATCC 9112 after 72 hrs by serial dilution technique; type: functional; details: ATCC 9112, 72 h; how it was run: as §3
Trichoderma viride [22] = assay: Antifungal activity against Trichoderma viride IAM 5061 after 72 hrs by serial dilution technique; type: functional; details: IAM 5061, 72 h; how it was run: as §3
Candida albicans [23] = assay: Antifungal activity against Candida albicans isolated from human after 72 hrs by serial dilution technique; type: functional; how it was run: as §3
Aspergillus ochraceus [24] = assay: Antifungal activity against Aspergillus ochraceus ATCC 12066 incubated for 72 hrs followed by serial sub-cultivation for 72 hrs by serial dilution technique; type: functional; details: ATCC 12066, 72 h
How it was run: (§4)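 MFC: material from 72 h malt broth microdilution wells was serially sub-cultured into fresh broth plates and incubated a further 72 h at 28 °C. Fungicidal concentration is taken from growth after sub-culture. Duplicate, repeated three times.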

Aspergillus fumigatus [25] = assay: Antifungal activity against Aspergillus fumigatus isolated from human incubated for 72 hrs followed by serial sub-cultivation for 72 hrs by serial dilution technique; type: functional; how it was run: as §4
Aspergillus niger [26] = assay: Antifungal activity against Aspergillus niger ATCC 6275 incubated for 72 hrs followed by serial sub-cultivation for 72 hrs by serial dilution technique; type: functional; details: ATCC 6275, 72 h; how it was run: as §4
Aspergillus flavus [27] = assay: Antifungal activity against Aspergillus flavus ATCC 9643 incubated for 72 hrs followed by serial sub-cultivation for 72 hrs by serial dilution technique; type: functional; details: ATCC 9643, 72 h; how it was run: as §4
Talaromyces funiculosus [28] = assay: Antifungal activity against Penicillium funiculosum ATCC 36839 incubated for 72 hrs followed by serial sub-cultivation for 72 hrs by serial dilution technique; type: functional; details: ATCC 36839, 72 h; how it was run: as §4
Penicillium ochrochloron [29] = assay: Antifungal activity against Penicillium ochrochloron ATCC 9112 incubated for 72 hrs followed by serial sub-cultivation for 72 hrs by serial dilution technique; type: functional; details: ATCC 9112, 72 h; how it was run: as §4
Trichoderma viride [30] = assay: Antifungal activity against Trichoderma viride IAM 5061 incubated for 72 hrs followed by serial sub-cultivation for 72 hrs by serial dilution technique; type: functional; details: IAM 5061, 72 h; how it was run: as §4
Candida albicans [31] = assay: Antifungal activity against Candida albicans isolated from human incubated for 72 hrs followed by serial sub-cultivation for 72 hrs by serial dilution technique; type: functional; how it was run: as §4
Pseudomonas aeruginosa [32] = assay: Ratio of ampicillin MIC to compound MIC for Pseudomonas aeruginosa ATCC 27853; type: functional
Aspergillus ochraceus [33] = assay: Ratio of bifonazole to compound for Aspergillus ochraceus ATCC 12066; type: functional
Aspergillus niger [34] = assay: Ratio of bifonazole to compound for Aspergillus niger ATCC 6275; type: functional
Talaromyces funiculosus [35] = assay: Ratio of bifonazole to compound for Penicillium funiculosum ATCC 36839; type: functional
Penicillium ochrochloron [36] = assay: Ratio of bifonazole to compound for Penicillium ochrochloron ATCC 9112; type: functional
Trichoderma viride [37] = assay: Ratio of bifonazole to compound for Trichoderma viride IAM 5061; type: functional
Candida albicans [38] = assay: Ratio of bifonazole to compound for Candida albicans isolated from human; type: functional
Aspergillus ochraceus [39] = assay: Ratio of ketoconazole to compound for Aspergillus ochraceus ATCC 12066; type: functional
Aspergillus fumigatus [40] = assay: Ratio of ketoconazole to compound for Aspergillus fumigatus isolated from human; type: functional
Penicillium ochrochloron [41] = assay: Ratio of ketoconazole to compound for Penicillium ochrochloron ATCC 9112; type: functional
Candida albicans [42] = assay: Ratio of ketoconazole to compound for Candida albicans isolated from human; type: functional
Aspergillus ochraceus [43] = assay: Antifungal activity against Aspergillus ochraceus after 72 hrs by serial dilution technique

- MIC (Staphylococcus aureus [1]): 90 µM (≈ 25.8 µg/mL)
- MIC (Bacillus cereus [2]): 35 µM (≈ 10 µg/mL)
- MIC (Micrococcus flavus [3]): 70 µM (≈ 20 µg/mL)
- MIC (Listeria monocytogenes [4]): 90 µM (≈ 25.8 µg/mL)
- MIC (Pseudomonas aeruginosa [5]): 70 µM (≈ 20 µg/mL)
- MIC (Salmonella typhimurium [6]): 70 µM (≈ 20 µg/mL)
- MIC (Escherichia coli [7]): 70 µM (≈ 20 µg/mL)
- MIC (Enterococcus faecalis [8]): 90 µM (≈ 25.8 µg/mL)
- MIC (Aspergillus ochraceus [17]): 35 µM (≈ 10 µg/mL)
- MIC (Aspergillus niger [18]): 52.4 µM (≈ 15 µg/mL)
- MIC (Aspergillus flavus [19]): 52.4 µM (≈ 15 µg/mL)
- MIC (Talaromyces funiculosus [20]): 52.4 µM (≈ 15 µg/mL)
- MIC (Penicillium ochrochloron [21]): 35 µM (≈ 10 µg/mL)
- MIC (Trichoderma viride [22]): 26.2 µM (≈ 7.5 µg/mL)
- MIC (Candida albicans [23]): 35 µM (≈ 10 µg/mL)
- MIC (Aspergillus ochraceus [43]): 52.4 µM (≈ 15 µg/mL)
SMILES: CCCNc1nc(C)c(C(=O)/C=C/c2ccccc2)s1
- MBC (Staphylococcus aureus [9]): 105 µM (≈ 30.1 µg/mL)
- MBC (Bacillus cereus [10]): 70 µM (≈ 20 µg/mL)
- MBC (Micrococcus flavus [11]): 105 µM (≈ 30.1 µg/mL)
- MBC (Listeria monocytogenes [12]): 105 µM (≈ 30.1 µg/mL)
- MBC (Pseudomonas aeruginosa [13]): 90 µM (≈ 25.8 µg/mL)
- MBC (Salmonella typhimurium [14]): 90 µM (≈ 25.8 µg/mL)
- MBC (Escherichia coli [15]): 88 µM (≈ 25.2 µg/mL)
- MBC (Enterococcus faecalis [16]): 90 µM (≈ 25.8 µg/mL)
- MFC (Aspergillus ochraceus [24]): 52.4 µM (≈ 15 µg/mL)
- MFC (Aspergillus fumigatus [25]): 70 µM (≈ 20 µg/mL)
- MFC (Aspergillus niger [26]): 70 µM (≈ 20 µg/mL)
- MFC (Aspergillus flavus [27]): 70 µM (≈ 20 µg/mL)
- MFC (Talaromyces funiculosus [28]): 70 µM (≈ 20 µg/mL)
- MFC (Penicillium ochrochloron [29]): 70 µM (≈ 20 µg/mL)
- MFC (Trichoderma viride [30]): 35 µM (≈ 10 µg/mL)
- MFC (Candida albicans [31]): 70 µM (≈ 20 µg/mL)
- Ratio (Pseudomonas aeruginosa [32]): 10
- Ratio (Aspergillus ochraceus [33]): 10
- Ratio (Aspergillus niger [34]): 10
- Ratio (Talaromyces funiculosus [35]): 10
- Ratio (Penicillium ochrochloron [36]): 10
- Ratio (Trichoderma viride [37]): 10
- Ratio (Candida albicans [38]): 10
- Ratio (Aspergillus ochraceus [39]): 10
- Ratio (Aspergillus fumigatus [40]): 10
- Ratio (Penicillium ochrochloron [41]): 10
- Ratio (Candida albicans [42]): 10
